Test results as given in PMC6335621 (Chemical Science, 2018).

Columns and labels:
HepG2 = test: In vitro cytotoxicity; format: cell-based, human; conditions: read-out: IC50 HepG2; MTT assay, 72 h incubation
Summary of the method: (§1)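 Cell lines: HeLa (cervical epithelial carcinoma), HepG2 (hepatocellular carcinoma), MCF-7 (breast carcinoma), HCT-116 (colorectal carcinoma), and HCC827 and NCI-H460 (non-small cell lung carcinoma).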

HCT116 = test: In vitro cytotoxicity; format: cell-based, human; conditions: read-out: IC50 HCT116; MTT assay, 72 h incubation
Summary of the method: as §1

HCC827 = test: In vitro cytotoxicity; format: cell-based, human; conditions: read-out: IC50 HCC827; MTT assay, 72 h incubation
Summary of the method: as §1

NCI-H460 [1] = test: In vitro cytotoxicity in the dark; format: cell-based, human; conditions: read-out: IC50 NCI-H460 (dark)
Summary of the method: as §1

NCI-H460 [2] = test: Light-induced cytotoxicity assay; format: cell-based, human; conditions: for PI = IC50(dark)/IC50(light): NCI-H460, phototoxicity index
Summary of the method: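 NCI-H460 cells were incubated with test compound, then exposed to visible light at 2.8 mW cm–2 for 1 h. […] Phototoxicity index = IC50(dark)/IC50(light).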

[3] = in CHCl3; cited from earlier work
[4] = Stability in the solid state and in CDCl3 solution; format: physicochemical

Molecule: N.N.[Cl][Pt][Cl] [Cisplatin]
- IC50 (HepG2): 6.18 ± 0.82 µM
- IC50 (HCT116): 6.94 ± 0.54 µM
- IC50 (HCC827): 9.61 ± 0.81 µM
- IC50 (NCI-H460 [1]): 3.96 ± 0.48 µM
- PI = IC50(dark)/IC50(light) (NCI-H460 [2]): 0.86
- PI = IC50(dark)/IC50(light) (NCI-H460 [2]; listed as cisplatin): < 1
- IC50 (NCI-H460 [2]; read-out: IC50 NCI-H460 (light), visible light irradiation 2.8 mW cm^–2 for 1 h): 4.61 ± 0.31 µM

Molecule: C1=Cc2nc1c(-c1ccccc1)c1ccc([nH]1)c(-c1ccccc1)c1nc(c(-c3ccccc3)c3ccc([nH]3)c2-c2ccccc2)C=C1 [H2tpp]
- Φso (quantum yield of singlet oxygen production) [3]: 0.55

Molecule: [Ir^III(F20tpp)(BIMe)Cl] [1d]
- Stable in the solid state and in CDCl3 solution for [4]: 1 week

Molecule: [Ir^III(F20tpp)(IMe)Cl] [1c]
- Decomposes within ([4]; under ambient conditions): ≤ 1 days

Molecule: [Ir^III(tmp)(BIMe)Cl] [1b]
- Stable in the solid state and in CDCl3 solution for [4]: 1 week

Molecule: [Ir^III(tmp)(IMe)Cl] [1a]
- Stable in the solid state and in CDCl3 solution for [4]: 1 week
